Data: PubChem BioAssay
Active and inactive are the calls of the source.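 The calls were made as follows, unless noted: active = inhibition at or above 50% relative to wild type and mutant plate controls; inactive = inhibition below 50%.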

What was measured:
[1] = inhibitors of TNFa-induced NFkB p65 translocation, primary screen, imaging, HUVEC, MLSMR starter and 10KST1 sets (AID 438;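 active = inhibition above 20% together with a positive visual image hit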;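 also: compound added about 3h40 before a 20 min TNFalpha stimulation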;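 as to inhibition: signal is the nuclear over cytoplasmic p65 intensity ratio per well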); settings: HUVEC TNFa-induced p65 nuclear translocation; cell count: measured here: nuclei count (cytotoxicity indicator), at 2.08 µM; inhibition: at 2 µM, stronger effect = higher value, 0% TNFa-plus-vehicle, 100% no-TNFa wells
[2] = inhibitors of E-selectin induction by TNFa, primary screen, imaging, HUVEC, immunofluorescence, MLSMR starter and 10KST1 sets (AID 487;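 active = visually confirmed hit in the image check and inhibition above 20%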;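 as to inhibition: signal is fraction of cell area covered by stained E-selectin grains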;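 as to nuclei count: 100% = median nuclei count of all wells on the same plate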); settings: HUVEC TNFalpha-induced E-selectin immunofluorescence imaging, at 2 µM; inhibition: stronger effect = higher value; nuclei count: measured here: cell number, toxicity
[3] = DUSP6 inhibitors restoring Erk phosphorylation by chemical complementation, primary imaging in DUSP6-transfected HeLa (AID 609;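 active = compounds giving at least 50% inhibition in the cell-based MKP-3 phosphatase rescue imaging test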;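 as to inhibition: phospho-Erk level distribution per well compared with pooled transfected vehicle control wells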); settings: HeLa MKP-3 transfected, phospho-Erk imaging KS statistic, at 10 µM, cells stimulated with TPA for 15 min
[4] = biological target: Dual specificity protein phosphatase 6 (Homo sapiens) (UniProt Q16828); experiment: as above; settings: HeLa MKP-3 transfected, phospho-Erk imaging KS statistic; at 10 µM; stronger effect = higher value; cells stimulated with TPA for 15 min
[5] = biological target: Voltage-gated potassium channel subunit beta-2 (Rattus norvegicus) (UniProt P62483); experiment: KvBeta enzyme negative modulators, primary screen, biochemical, NADPH fluorescence (AID 622;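 active = fluorescence slope higher than the sample average by over 3 SD, cut at about -0.22 in these data, passing the limit was not always enough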;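 also: slope of raw intensity against log time taken from 70 to 1610 s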); settings: recombinant KvBeta, 4-cyanobenzaldehyde reduction, at 10 µM, stronger effect = higher value
[6] = biological target: Voltage-gated potassium channel subunit beta-2 (Rattus norvegicus) (UniProt P62483); experiment: KvBeta positive modulators, primary screen, biochemical, NADPH fluorescence (AID 623;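 active = NADPH fluorescence slope more negative than the mean of all samples by about 3 SD, 99.7% confidence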;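 also: fluorescence intensity change per second fitted from 20 to 320 s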); settings: Recombinant KvBeta, NADPH fluorescence decrease slope, 10 min; at 10 µM; stronger effect = lower value
[7] = biological target: Muscarinic acetylcholine receptor M4 (Homo sapiens) (UniProt P08173); experiment: compounds altering M4/GIRK thallium flux, either direction, primary screen, M4 allosteric agonist project, cell-based, HEK293 M4/GIRK, BTC-AM (AID 625;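 active = fluorescence slope after compound addition differing from the mean of all tested samples at 99.7% confidence, mostly higher but some lower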;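 also: thallium influx through GIRK channels coupled to M4 in HEK293 cells with BTC-AM dye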); settings: at 10 µM, actives lie on both sides
Method in brief: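 assay system = HEK293 cells with M4 receptor and GIRK channels | medium = pH 7.3 thallium assay buffer | doses = 10 µM final, single point | timing = cells overnight at 37 °C, BTC-AM loading 1 h, reads 2 min total | signal = BTC-AM fluorescence, 1 Hz kinetic reads | read-out = post-addition slope, 15–24 s, of baseline-normalized fluorescence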

[8] = inhibitors of larval lipid processing in zebrafish, primary screen, whole organism, PED6 fluorescence, gall bladder and intestine (AID 686;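 active = a full or partial loss of lipid-probe fluorescence in the fish gall bladder, intestine or both, judged by eye; inactive = no fluorescence loss, or compound toxic to the fish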;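 also: larvae 5 to 7 days old with five fish per well; signal comes from phospholipase A2 cleavage of quenched PED6 carried via bile; overnight exposure to compound and PED6 before scoring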); settings: Zebrafish larvae PED6 lipid processing, fluorescence scoring; screened at 20 µM (by protocol)
Method in brief: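 Also added: quenched phospholipase substrate PED6, 100 nM final, ingested by larvae; System: zebrafish larvae, 5-7 d; Quantity: 5 larvae per well; Compound: 20 µM single dose; Schedule: overnight compound and PED6 incubation; Read-out: visual per-well fluorescence inhibition score; Measured by: By-eye fluorescence microscopy; Medium: E3.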

[9] = inhibitors of Chlamydomonas gravitaxis, primary screen, whole organism, Chlamydomonas reinhardtii, WT vs cilia-less mutant, absorbance, 96-well (AID 463189); settings: OD600 absorbance, 2 days, at 10 µM, stronger effect = higher value;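 also: 0% = wild type cc124 cells in DMSO and 100% = ciliumless bld1 mutant cells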
[10] = measured here: cell density z-score
[11] = measured here: nuclear c-Myc green intensity z-score
[12] = measured here: nuclear pErk red intensity z-score, stronger effect = higher value

Dual specificity protein phosphatase 6 (Homo sapiens), sequence (Q16828 whole entry, looked up): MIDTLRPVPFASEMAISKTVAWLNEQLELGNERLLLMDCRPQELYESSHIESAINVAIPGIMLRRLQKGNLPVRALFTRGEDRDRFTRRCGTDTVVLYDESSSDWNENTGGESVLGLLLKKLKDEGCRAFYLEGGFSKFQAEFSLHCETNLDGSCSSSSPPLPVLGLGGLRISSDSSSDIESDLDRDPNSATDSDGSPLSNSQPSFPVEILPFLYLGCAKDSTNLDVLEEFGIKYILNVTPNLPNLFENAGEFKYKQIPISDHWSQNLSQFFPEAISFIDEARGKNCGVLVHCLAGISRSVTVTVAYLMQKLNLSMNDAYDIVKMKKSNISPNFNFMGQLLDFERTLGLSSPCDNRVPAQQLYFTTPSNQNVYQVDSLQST
Voltage-gated potassium channel subunit beta-2 (Rattus norvegicus), sequence (P62483 whole entry, looked up): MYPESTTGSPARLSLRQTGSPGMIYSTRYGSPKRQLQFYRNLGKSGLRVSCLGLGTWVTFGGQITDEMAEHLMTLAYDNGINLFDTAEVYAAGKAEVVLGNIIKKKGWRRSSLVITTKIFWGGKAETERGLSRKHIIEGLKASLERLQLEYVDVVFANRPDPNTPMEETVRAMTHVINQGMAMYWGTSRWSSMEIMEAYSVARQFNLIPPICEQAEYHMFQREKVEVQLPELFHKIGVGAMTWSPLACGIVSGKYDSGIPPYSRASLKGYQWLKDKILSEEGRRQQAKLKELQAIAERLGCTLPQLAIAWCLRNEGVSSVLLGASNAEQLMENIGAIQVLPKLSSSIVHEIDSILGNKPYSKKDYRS
Muscarinic acetylcholine receptor M4 (Homo sapiens), sequence (P08173 whole entry, looked up): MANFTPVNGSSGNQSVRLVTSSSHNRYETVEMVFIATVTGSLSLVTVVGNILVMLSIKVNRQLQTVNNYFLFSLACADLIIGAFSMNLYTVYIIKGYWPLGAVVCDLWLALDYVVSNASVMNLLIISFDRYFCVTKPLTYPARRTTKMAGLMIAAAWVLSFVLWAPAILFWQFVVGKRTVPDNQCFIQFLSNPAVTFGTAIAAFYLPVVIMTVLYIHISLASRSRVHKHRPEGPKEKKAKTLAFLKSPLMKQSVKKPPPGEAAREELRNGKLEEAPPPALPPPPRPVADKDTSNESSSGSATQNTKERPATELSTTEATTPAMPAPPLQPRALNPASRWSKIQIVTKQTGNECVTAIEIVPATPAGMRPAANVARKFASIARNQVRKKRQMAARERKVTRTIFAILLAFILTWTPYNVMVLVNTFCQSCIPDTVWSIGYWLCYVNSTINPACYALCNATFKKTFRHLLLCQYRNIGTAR

SMILES | cell count [1] | inhibition [1] | inhibition [2] | nuclei count [2] | z-score [3, 10] | z-score [3, 11] | z-score [3, 12] | inhibition [4] | fluorescence slope [5] | NADPH fluorescence slope [6] | fluorescence slope [7] | outcome [8] | inhibition [9]
N#Cc1nc(-c2cccs2)oc1NCCN1CCOCC1 | 666 | 6.6% (inactive) | -60.7% (inactive) | 146% | 0.927 | 0.0167 | -0.446 | 10.9% (inactive) | -0.0476 (inactive) | -2.5e-05 (inactive) | 0.00626 (inactive) | inactive | 6.5% (inactive)
CC(C)(C)c1nnc2sc(SCC(=O)c3ccccc3)nn2c1=O | 619 | 3.4% (inactive) | -55% (inactive) | 105% | -1.21 | -0.101 | 1.16 | -7.67% (inactive) | -0.455 (inactive) | -6.8e-05 (inactive) | 0.00537 (inactive) | inactive | 11.5% (inactive)
Cc1cc(/C(O)=C2\C(=O)C(=O)N(CCN(C)C)C2c2ccncc2)ccc1OCc1ccccc1 (stereo unspecified) | 664 | -0.2% (inactive) | 9.6% (inactive) | 174% | -0.686 | 0.247 | -0.699 | 5.35% (inactive) | -0.481 (inactive) | -5.4e-05 (inactive) | 0.00492 (inactive) | inactive | 3.31% (inactive)
Cn1c(N2CCOCC2)nc2c1c(=O)n(Cc1ccc(Cl)cc1)c(=O)n2C | 644 | 12.1% (inactive) | -31.1% (inactive) | 101% | 0.134 | 0.368 | 0.486 | -2.09% (inactive) | -0.446 (inactive) | -3.4e-05 (inactive) | 0.00452 (inactive) | inactive | -7.86% (inactive)
COC(=O)C(NC(C)=O)(Nc1nc2c(s1)CCCC2)C(F)(F)F (stereo unspecified) | 370 | -7.5% (inactive) | -63.7% (inactive) | 193% | 1.49 | 0.382 | -1.06 | 5.42% (inactive) | -0.414 (inactive) | -0.000114 (inactive) | 0.00554 (inactive) | inactive | -6.09% (inactive)
CCCSc1nnc2n(C)c(=O)c3c4c(sc3n12)CCC4 | 376 | -2.9% (inactive) | -11.1% (inactive) | 83.1% | -0.271 | -0.0406 | 0.896 | 9.42% (inactive) | -0.501 (inactive) | -7.9e-05 (inactive) | 0.00582 (inactive) | inactive | 62% (active)
O=C1C=C(NCCNc2c(F)c(F)c(CO)c(F)c2F)CCC1 | 504 | -12.3% (inactive) | -87.2% (inactive) | 105% | 0.485 | -0.53 | -1.21 | 17.8% (inactive) | -0.396 (inactive) | -1.8e-05 (inactive) | 0.00657 (inactive) | inactive | 32.9% (inactive)
